Legend:
A2780 [1] = experiment: Cytotoxicity against human ovarian carcinoma A2780cisR cell line; type: functional, cell-based
In short: (§1)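 Cells kept in log-phase DMEM with 10% fetal calf serum, penicillin/streptomycin and Glutamax. Seeded at 2000 cells/well and allowed 48 h adhesion at 37 °C, 5% CO2. Exposed 72 h to compound diluted from a DMSO stock into complete medium, final 0.01 to 0.0001 mg/mL, in quadruplicate. Vehicle control contained 1% DMSO. Proliferation read by MTT (1 h, DMSO solubilization, OD 590 nm).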

A2780 [2] = experiment: Cytotoxicity against human ovarian carcinoma A2780 cell line; type: functional, cell-based; in short: as §1

Substance	IC50 (A2780 [1]) [µM]	IC50 (A2780 [2]) [µM]
alpha-[Ru(azpy)2(NO3)2]	6.3	8.5
CARBOPLATIN	41.6	8.2
alpha-[Ru(azpy)2Cl2]	0.98	0.85
alpha-[Ru(azpy)2(cbdca-O,O')]	4.9	7.2
alpha-[Ru(azpy)2(mal)]	6.2	7.9
beta-[Ru(azpy)2(NO3)2] CHCl3	12.1	9.7
CISPLATIN	7.8	2.3
beta-[Ru(azpy)2Cl2] CHCl3	7.3	1.6

— ChEMBL document CHEMBL1136783, “New cytotoxic and water-soluble bis(2-phenylazopyridine)ruthenium(II) complexes” (J Med Chem, 2003)
